Measurements taken from publication PMC7029422 (Bioorganic & medicinal chemistry, 2020).
“Also recorded” adds a separate entry of the source.

How the values were obtained:
[1] = test system: MDA-MB-435 human melanoma cells; test: Cytotoxicity against MDA-MB-435 cells; type: cell-based; conditions: MDA-MB-435, 72 h, read-out: IC50 value toward the MDA-MB-435 human melanoma cells
[2] = test system: HT-29 human colon cancer cells; test: Cytotoxicity against HT-29 cells; type: cell-based; conditions: HT-29, 72 h, read-out: IC50 value toward the HT-29 human colon cancer cells
[3] = test system: glucose uptake in H1299 human lung cancer cells; test: Glucose uptake assay; type: cell-based; conditions: 30 μM, 15 min treatment; WZB117 30 μM as positive control
Method in brief: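 H1299 cells (DMEM, 25 mM glucose, 10% FBS, 37 °C, 5% CO2) in 24-well plates; washed, serum-starved in FBS-free DMEM 1.5 h, then 30 min in glucose-free KRP. Test compound at final 30 μM for 15 min. Uptake then started with 37 MBq/L 2-deoxy-D-[3H]glucose plus 1 mM glucose (final) for 40 min. Stopped with PBS; lysate radioactivity counted by liquid scintillation. Triplicate, three independent experiments; Student's t-test versus vehicle.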

[4] = test system: OVCAR3 human ovarian cancer cells; test: Cytotoxicity against OVCAR3 cells; type: cell-based; conditions: OVCAR-3, 72 h, read-out: IC50 value toward the OVCAR3 human ovarian cancer cells
[5] = target: Na^+/K^+-ATPase (adenosine 5′-triphosphatase from porcine cerebral cortex); conditions: read-out: Na+/K+-ATPase activity inhibition, IC50; previous investigation; cited from earlier work

Row | SMILES | IC50 [1] | IC50 [2] | Inhibition of glucose uptake/transport in H1299 cells [3] | IC50 [4] | IC50 [5]
1 | CO[C@H]1[C@H](O[C@H]2CC[C@]3(C=O)[C@H]4CC[C@]5(C)[C@](O)(C6=CC(=O)OC6)CC[C@]5(O)[C@@H]4CC[C@]3(O)C2)O[C@H](C)[C@H](O)[C@@H]1OC [Compound 1, (3β)-3-[(2,3-di-O-methyl-β-D-fucopyranosyl)oxy]-5β,14β,17β-trihydroxy-19-oxo-17-epi-card-20(22)-enolide] | > 20000 nM |  |  |  | 
2 | CO[C@H]1[C@H](O[C@H]2CC[C@]3(C=O)[C@H]4CC[C@]5(C)[C@@H](C6=CC(=O)OC6)CC[C@]5(O)[C@@H]4CC[C@]3(O)C2)O[C@H](C)[C@H](O)[C@@H]1OC [Compound 3, (+)-strebloside] |  | 170 nM | did not inhibit glucose uptake; also recorded: did not inhibit glucose transport | 130 nM | 160 nM
3 | CO[C@H]1[C@H](O[C@H]2CC[C@]3(C=O)[C@H]4CC[C@]5(C)[C@@H]6CC[C@]5(O[C@H]5OC(=O)C[C@H]56)[C@@H]4CC[C@]3(O)C2)O[C@H](C)[C@H](O)[C@@H]1OC [Compound 3a, (+)-20,22-dihydro-14,21-epoxystrebloside] | > 20000 nM |  |  |  | 
4 | CC(=O)O[C@H]1C(=O)[C@@]2(C)[C@H]([C@H](OC(=O)c3ccccc3)[C@]3(O)C[C@H](OC(=O)[C@H](O)[C@@H](NC(=O)c4ccccc4)c4ccccc4)C(C)=C1C3(C)C)[C@]1(OC(C)=O)CO[C@@H]1C[C@@H]2O [Paclitaxel, reference compound] |  | 0.8 nM |  |  | 
